Entries after “also recorded” stand apart in the source; their conditions may differ. Read-outs that look alike come from different tables or passages of the source.
Legend:
P450 3A5 [1] = biological target: T1, P450 3A5 (Homo sapiens, UniProt P20815); assay: Formation of 7-hydroxycoumarin by P450 3A5; type: in vitro ADME; conditions: 30 min reaction
Summary of the method: (§1)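 P450 3A4 or 3A5 (expressed in E. coli, purified) was reconstituted with test compound. Reactions were started with 1 mM NADPH, run 30 min and stopped with 15% trichloroacetic acid. 7-Hydroxycoumarin was measured by C18 HPLC (isocratic 30% methanol, 0.2% acetic acid) with fluorescence detection (ex 350/em 453 nm). Quantified from peak areas against a 7-hydroxycoumarin standard curve.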

P450 3A4 [2] = assay: LC-APCI-MS metabolite analysis with P450 3A4; type: in vitro ADME, human; conditions: incubation with P450 3A4 and NADPH
Summary of the method: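 P450 3A4 reconstituted with reductase and lipid, then incubated with the test compound and NADPH at 37°C for 60 min. Control and inactivated samples (900 pmol each) were extracted with ethyl acetate and dried under nitrogen. Analysis was by LC-APCI-MS with UV at 319 nm, full scans m/z 100–2000, and data-dependent MS/MS on the four most intense ions.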

P450 3A4 [3] = assay: Trapping of reactive intermediates formed by P450 3A4 with GSH; type: in vitro ADME, human; conditions: incubation with P450 3A4 in the presence of GSH and NADPH
Summary of the method: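 Reconstituted P450 3A4 (0.5 nmol, with reductase and lipid) was inactivated by the test compound plus NADPH in the presence of 10 mM GSH. Reactions were stopped with 10% trifluoroacetic acid (60 μl/ml sample). Separation used a C18 column in a 5% acetonitrile/0.1% acetic acid gradient. Detection was ESI MS: full scan m/z 150–1000 plus two dependent MS/MS scans at 35% collision energy, with fluorescence detection also used.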

P450 3A4 [4] = type: biochemical, human; conditions: for % Activity Remaining: 50 μM CPE or 12 μM TFCPE; for loss in O-debenzylation activity: after a 20-min incubation compared with 0 min
Summary of the method: (§2)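 Purified P450 was reconstituted with reductase and held 20 min at room temperature, then diluted in 50 mM Hepes pH 7.5 with 2 mM GSH and 250 units catalase. Test compound was added (25–500 μM or 5–100 μM, in acetonitrile), then NADPH. Timed 9 pmol aliquots went into 50 μM BFC/1 mM NADPH in 200 mM phosphate pH 7.4 for 15 min at 37 °C. Fluorescence read at ex 409/em 530 nm; KI, kinact and t1/2 from double-reciprocal plots.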

human liver microsomes = assay: Inactivation of human liver microsomes; type: biochemical; conditions: BFC assay; data not shown
P450 3A5 [5] = biological target: T1, P450 3A5; type: biochemical; conditions: in the presence of NADPH
Summary of the method: as §2

P450 3A4 [6] = assay: Heme analysis of inactivated P450 3A4; type: biochemical, human; conditions: for % P450 Remaining by reduced-CO spectrum: 50 μM CPE or 12 μM TFCPE; for Residual Heme by HPLC: area under heme peak at 405 nm, control set to 100 %; for loss in heme: measured by HPLC, compared with the -NADPH control
Summary of the method: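 P450 3A4 was reconstituted and inactivated as in the activity assay (50 μM or 12 μM test compound, 20 min, ±NADPH). For reduced-CO spectra, 100 pmol went into 50 mM phosphate pH 7.4 with 40% glycerol and 0.6% Tergitol, was CO-bubbled and dithionite-reduced, and scanned at 400–500 nm. For heme, 100 pmol was run on C4 HPLC (30–90% acetonitrile, 0.1% TFA, 30 min) and the 405 nm peak area was set against control = 100%. Mean and S.D. of four experiments.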

[7] = system: dextromethorphan induced micrsomes; assay: Inactivation of dextromethorphan induced microsomes; type: biochemical; conditions: data not shown
Summary of the method: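 Human liver microsomes and dextromethorphan-induced microsomes (0.3 nmol) were incubated with test compound in the presence of catalase and GSH. Reactions were started with NADPH and sampled at 0, 5 and 12 min. Residual activity was measured by the BFC O-debenzylation fluorescence assay.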

P450 3A4 [8] = type: biochemical, human; conditions: substrate testosterone; reconstituted system
P450 3A4 [9] = assay: Formation of 7-hydroxycoumarin by P450 3A4; type: in vitro ADME, human; conditions: 30 min reaction
Summary of the method: as §1

P450 3A5 [10] = biological target: T1, P450 3A5; assay: LC-APCI-MS metabolite analysis with P450 3A5; type: in vitro ADME; conditions: incubation with P450 3A5
Summary of the method: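 Reconstituted P450 3A5 was incubated with test compound and NADPH. Samples (900 pmol) were extracted with ethyl acetate, dried and taken up in 50% acetonitrile. Separation used C18 reverse phase with a water/acetonitrile gradient in 0.1% acetic acid, monitored by UV at 319 nm. Detection was positive-mode APCI on a linear ion trap, with full scans at m/z 100–2000 and data-dependent MS/MS.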

[11] = substrate BFC, reconstituted system

T1 sequence (P20815 whole entry): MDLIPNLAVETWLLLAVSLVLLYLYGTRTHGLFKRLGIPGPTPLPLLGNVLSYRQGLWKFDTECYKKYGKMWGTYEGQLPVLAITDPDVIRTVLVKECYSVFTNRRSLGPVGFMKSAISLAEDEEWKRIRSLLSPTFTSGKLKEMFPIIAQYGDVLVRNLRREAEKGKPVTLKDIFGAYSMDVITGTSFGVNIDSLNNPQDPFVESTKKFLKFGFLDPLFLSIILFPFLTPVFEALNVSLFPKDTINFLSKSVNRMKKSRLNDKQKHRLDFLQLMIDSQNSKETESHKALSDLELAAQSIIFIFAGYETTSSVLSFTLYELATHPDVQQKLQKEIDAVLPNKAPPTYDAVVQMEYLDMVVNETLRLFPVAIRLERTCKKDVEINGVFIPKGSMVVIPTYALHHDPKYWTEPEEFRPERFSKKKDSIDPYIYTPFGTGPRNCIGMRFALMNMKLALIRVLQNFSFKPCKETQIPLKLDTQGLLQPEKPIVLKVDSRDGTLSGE

## C#CCOc1ccc2ccc(=O)oc2c1 [CPE, 7-coumarin propargyl ether]
P450 3A5 [1]
  Formation of 7-OH coumarin: 85.5 ± 7 pmol/pmol P450/min
P450 3A4 [2]
  metabolite peak by LC-APCI-MS/UV 319 nm: No similar peak or any other metabolite peak was observed
P450 3A4 [3]
  formation of glutathione adducts: formation of CPE- and TFCPE-glutathione adducts
P450 3A4 [4]; 0 min, +NADPH
  % Activity Remaining: 85 ± 4%
P450 3A4 [4]; 0 min, -NADPH
  % Activity Remaining: 86 ± 5%
P450 3A4 [4]; 20 min, +NADPH
  % Activity Remaining: 50 ± 9%
P450 3A4 [4]; 20 min, -NADPH
  % Activity Remaining: 79 ± 3%
P450 3A4 [4]
  loss in O-debenzylation activity: ~35%
P450 3A4 [4]; [11]
  Kinact (maximal rate of inactivation): 0.05 min⁻¹
Human liver microsomes
  inactivation of human liver microsomes: did not show inactivation; also recorded: neither CPE nor TFCPE led to any inactivation
P450 3A5 [5]
  inactivation of the BFC O-debenzylation activity of P450 3A5: no inactivation; also recorded: neither CPE nor TFCPE showed any effect; also recorded: do not affect the activity
P450 3A4 [6]; 0 min, +NADPH
  % P450 Remaining by reduced-CO spectrum: 69 ± 5%
P450 3A4 [6]; 0 min, -NADPH
  % P450 Remaining by reduced-CO spectrum: 69 ± 7%
P450 3A4 [6]; 20 min, +NADPH
  % P450 Remaining by reduced-CO spectrum: 67 ± 4%
P450 3A4 [6]; 20 min, -NADPH
  % P450 Remaining by reduced-CO spectrum: 67 ± 2%
P450 3A4 [6]; +NADPH
  Residual Heme by HPLC: 70 ± 11%
P450 3A4 [6]; -NADPH
  Residual Heme by HPLC: 100 ± 9%
P450 3A4 [6]
  loss in heme: approximately 30%
[7]
  inactivation of dextromethorphan induced microsomes: did not show inactivation
P450 3A4 [8]
  Kinact (maximal rate of inactivation): 0.014 min⁻¹
P450 3A4 [9]
  Formation of 7-OH coumarin: 48.1 ± 5 pmol/pmol P450/min

## C#CCOc1ccc2c(C(F)(F)F)cc(=O)oc2c1 [TFCPE, 7-(4-trifluoromethyl)coumarin propargyl ether]
P450 3A5 [1]
  Formation of 7-OH coumarin: 78.8 ± 11 pmol/pmol P450/min
P450 3A4 [2]
  metabolite peak by LC-APCI-MS/UV 319 nm: single metabolite peak eluting at 20.34 min
P450 3A4 [3]
  formation of glutathione adducts: formation of CPE- and TFCPE-glutathione adducts
P450 3A4 [4]; 0 min, +NADPH
  % Activity Remaining: 82 ± 5%
P450 3A4 [4]; 0 min, -NADPH
  % Activity Remaining: 88 ± 3%
P450 3A4 [4]; 20 min, +NADPH
  % Activity Remaining: 25 ± 3%
P450 3A4 [4]; 20 min, -NADPH
  % Activity Remaining: 79 ± 7%
P450 3A4 [4]
  loss in O-debenzylation activity: approximately 55%
P450 3A4 [4]; [11]
  Kinact (maximal rate of inactivation): 0.04 min⁻¹
  t1/2: 16.5 min
P450 3A4 [4]; with the -NADPH +TFCPE control
  loss in activity: approximately 55%
Human liver microsomes
  inactivation of human liver microsomes: did not show inactivation; also recorded: neither CPE nor TFCPE led to any inactivation
P450 3A5 [5]
  inactivation of the BFC O-debenzylation activity of P450 3A5: no inactivation; also recorded: neither CPE nor TFCPE showed any effect; also recorded: do not affect the activity
P450 3A4 [6]; 0 min, +NADPH
  % P450 Remaining by reduced-CO spectrum: 75 ± 6%
P450 3A4 [6]; 0 min, -NADPH
  % P450 Remaining by reduced-CO spectrum: 75 ± 4%
P450 3A4 [6]; 20 min, +NADPH
  % P450 Remaining by reduced-CO spectrum: 43 ± 4%
P450 3A4 [6]; 20 min, -NADPH
  % P450 Remaining by reduced-CO spectrum: 62 ± 2%
P450 3A4 [6]; +NADPH
  Residual Heme by HPLC: 61 ± 2%
P450 3A4 [6]; -NADPH
  Residual Heme by HPLC: 100 ± 4%
P450 3A4 [6]
  loss in heme: 40%
[7]
  inactivation of dextromethorphan induced microsomes: did not show inactivation
P450 3A4 [8]
  Kinact (maximal rate of inactivation): 0.04 min⁻¹
  t1/2: 17 min
P450 3A4 [9]
  Formation of 7-OH coumarin: 97.2 ± 1 pmol/pmol P450/min
P450 3A5 [10]
  metabolite by LC-APCI-MS: did not result in any metabolite

Source: publication PMC2736802 (Drug metabolism and disposition: the biological fate of …, 2008)
